Measurements from ChEMBL document CHEMBL2157866, “Virtual screening and computational optimization for the discovery of covalent prolyl oligopeptidase inhibitors with activity in human cells” (J Med Chem, 2012).

System: not listed separately
Test: Half life in rat liver microsomes at 1 uM after 30 mins by LC-MSD method
Format: ADME, Microsome
Details: not given
Procedure, shortened: (§1)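 Test compound at 1 μM in 0.1 M KH2PO4 pH 7.4 with liver microsomes (0.5618 mg/mL) at 37 °C. Reaction started with NADPH. Aliquots taken at 0, 10, 20 and 30 min and quenched into equal-volume acetonitrile. Samples centrifuged at 9000g, 4 °C, and supernatants analysed by LC-MSD.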

Row | SMILES | half-life at 1 µM [min]
1 | N#C[C@@H]1CCCN1C(=O)c1ccccc1C(=O)NCc1ccccc1 | 38
2 | O=C(NCc1ccccc1)c1ccccc1C(=O)N1CCCC1 | 17
3 | O=C(NCc1ccccc1)c1ccccc1C(=O)N1CCCCC1 | 4
4 | N#C[C@@H]1CCCN1C(=O)c1cccc2c1C(=O)N(Cc1ccccc1)C2 | 35
5 | O=C(c1cccc2c1C(=O)N(Cc1ccccc1)C2)N1CCCC1 | 23

Target: T1, Prolyl endopeptidase FAP (Homo sapiens, UniProt Q12884)
T1 sequence (Q12884 whole entry): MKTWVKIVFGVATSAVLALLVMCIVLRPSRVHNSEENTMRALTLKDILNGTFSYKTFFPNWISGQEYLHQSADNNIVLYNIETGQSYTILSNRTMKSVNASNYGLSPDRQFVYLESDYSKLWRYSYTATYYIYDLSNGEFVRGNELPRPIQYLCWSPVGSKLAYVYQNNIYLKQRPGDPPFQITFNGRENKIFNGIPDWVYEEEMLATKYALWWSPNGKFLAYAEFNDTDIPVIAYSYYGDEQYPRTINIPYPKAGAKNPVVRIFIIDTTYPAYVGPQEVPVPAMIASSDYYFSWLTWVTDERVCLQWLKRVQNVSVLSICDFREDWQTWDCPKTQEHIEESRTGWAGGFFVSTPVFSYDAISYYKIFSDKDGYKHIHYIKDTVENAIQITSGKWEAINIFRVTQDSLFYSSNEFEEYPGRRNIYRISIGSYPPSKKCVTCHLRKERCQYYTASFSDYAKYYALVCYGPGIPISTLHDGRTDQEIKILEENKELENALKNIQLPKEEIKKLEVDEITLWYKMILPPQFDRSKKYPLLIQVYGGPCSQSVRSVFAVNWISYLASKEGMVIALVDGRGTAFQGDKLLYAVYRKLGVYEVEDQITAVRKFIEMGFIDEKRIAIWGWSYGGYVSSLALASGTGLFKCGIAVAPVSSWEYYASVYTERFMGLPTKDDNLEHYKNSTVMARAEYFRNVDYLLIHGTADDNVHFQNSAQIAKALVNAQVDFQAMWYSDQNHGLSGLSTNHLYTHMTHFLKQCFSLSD
Test: Inhibition at human recombinant FAPalpha
Details: not given
Procedure, shortened: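 Recombinant human FAPα diluted in PBS with 1 mg/mL BSA. Setup as for cell extracts: inhibitor preincubated 5–10 min at room temperature, then Z-Gly-Pro-AMC at 10 μM final. AMC fluorescence (ex/em 360/460 nm) recorded for 30 min at 37 °C.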

Row | SMILES | IC50 [µM]
6 | N#C[C@@H]1CCCN1C(=O)c1ccccc1C(=O)NCc1ccccc1 | > 100
7 | N#C[C@@H]1CCCN1C(=O)c1cccc2c1C(=O)N(Cc1ccccc1)C2 | > 100
8 | O=C(c1cccc2c1C(=O)N(Cc1ccccc1)C2)N1CCCC1 | > 100

System: not listed separately
Test: Intrinsic clearance in rat liver microsomes at 1 uM after 30 mins by LC-MSD method
Format: ADME, Microsome
Details: read-out: CLH
Procedure, shortened: as §1

Row | SMILES | microsomal CLint at 1 µM [µL/min/mg]
9 | N#C[C@@H]1CCCN1C(=O)c1ccccc1C(=O)NCc1ccccc1 | 37
10 | O=C(NCc1ccccc1)c1ccccc1C(=O)N1CCCC1 | 83
11 | O=C(NCc1ccccc1)c1ccccc1C(=O)N1CCCCC1 | 311
12 | N#C[C@@H]1CCCN1C(=O)c1cccc2c1C(=O)N(Cc1ccccc1)C2 | 39
13 | O=C(c1cccc2c1C(=O)N(Cc1ccccc1)C2)N1CCCC1 | 62

System: not listed separately
Test: Half life in human liver microsomes at 1 uM after 30 mins by LC-MSD method
Format: ADME, Microsome
Details: not given
Procedure, shortened: as §1

Row | SMILES | half-life at 1 µM [min]
14 | N#C[C@@H]1CS[C@H]2C[C@@H](NC(=O)OCc3ccccc3)C(=O)N12 | 134
15 | N#C[C@@H]1CCCN1C(=O)c1ccccc1C(=O)NCc1ccccc1 | 31
16 | O=C(NCc1ccccc1)c1ccccc1C(=O)N1CCCC1 | 55
17 | O=C(NCc1ccccc1)c1ccccc1C(=O)N1CCCCC1 | 16
18 | N#C[C@@H]1CCCN1C(=O)c1cccc2c1C(=O)N(Cc1ccccc1)C2 | 111
19 | O=C(c1cccc2c1C(=O)N(Cc1ccccc1)C2)N1CCCC1 | 98

System: not listed separately
Test: Intrinsic clearance in human liver microsomes at 1 uM after 30 mins by LC-MSD method
Format: ADME, Microsome
Details: read-out: CLH
Procedure, shortened: as §1

Row | SMILES | microsomal CLint at 1 µM [µL/min/mg]
20 | N#C[C@@H]1CS[C@H]2C[C@@H](NC(=O)OCc3ccccc3)C(=O)N12 | 10
21 | N#C[C@@H]1CCCN1C(=O)c1ccccc1C(=O)NCc1ccccc1 | 44
22 | O=C(NCc1ccccc1)c1ccccc1C(=O)N1CCCC1 | 25
23 | O=C(NCc1ccccc1)c1ccccc1C(=O)N1CCCCC1 | 89
24 | N#C[C@@H]1CCCN1C(=O)c1cccc2c1C(=O)N(Cc1ccccc1)C2 | 13
25 | O=C(c1cccc2c1C(=O)N(Cc1ccccc1)C2)N1CCCC1 | 14
